# Measured values from ChEMBL document CHEMBL3745678, “Novel β-Carboline/Hydroxamic Acid Hybrids Targeting Both Histone Deacetylase and DNA Display High Anticancer Activity via Regulation of the p53 Signaling Pathway” (J Med Chem, 2015).
# Active and inactive are the calls of the source. The rule behind the calls is not given here.
# How the values were obtained:
# LoVo = assay: Antiproliferative activity against human LoVo cells assessed as cell viability after 48 hrs by MTT assay; assay type: functional, cell-based
# SW480 = assay: Antiproliferative activity against human SW480 cells assessed as cell viability after 48 hrs by MTT assay; assay type: functional, cell-based; conditions: SW480, 48 h
# HCT-116 [1] = assay: Induction of DNA damage in human HCT116 cells assessed as histone H2AX phosphorylation at S139 at 1 to 5 uM after 12 hrs by western blot analysis; assay type: functional, cell-based
# Method in brief: (§1)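 DNA-damage marker. HCT116 cells treated 12 h with compound or vehicle. Lysates immunoblotted with anti-H2AX S139ph, and β-actin served as the control. Relative levels were obtained by densitometric scanning; means ± SD of three separate experiments.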
# [2] = Acute toxicity in ICR mouse assessed as survival rate at 468.8 mg/kg, ip measured on day 14; assay type: organism-based; conditions: in vivo
# Method in brief: (§2)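 Female ICR mice, single intraperitoneal injection at 585.9, 468.8, […], 300 or 240 mg/kg, or vehicle control, n = 10 per group. Deaths counted at 1 h, 4 h, daily on days 1-4 and over days 5-14. Eating, drinking, body weight and activity observed for 14 days, with survival (%) taken on day 14. LD50 calculated from mortality.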
# [3] = Antiproliferative activity against human HCT116 cells assessed as cell viability after 48 hrs by MTT assay; assay type: functional, cell-based, HCT-116; conditions: Homo sapiens, HCT-116, 48 h
# [4] = Antiproliferative activity against human SW620 cells assessed as cell viability after 48 hrs by MTT assay; assay type: functional, cell-based; conditions: SW-620, 48 h
# [5] = Cytotoxicity against rat IEC-18 cells assessed as survival after 48 hrs by MTT assay; assay type: cell-based
# Method in brief: (§3)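 HCT116 and rat IEC-18 cells incubated 48 h over a 0–5 µM range. Viability measured by MTT and expressed as % of control. GI50 taken from the inhibition curves; three independent experiments.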
# HCT-116 [6] = assay: Potency index, ratio of SAHA IC50 to compound IC50 for human HCT116 cells; assay type: functional
# Method in brief: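 HCT116 cells seeded at 10^4 cells/ml and adhered overnight, then treated 48 h over a concentration series with 0.1% DMSO as control. MTT readout; IC50 derived from inhibition % = (1 − OD treated/OD control) × 100, three independent measurements. Index = SAHA IC50 ÷ compound IC50.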
# Mus musculus [7] = assay: Acute toxicity in ICR mouse assessed as death at 240 to 585.9 mg/kg, ip measured after 1 hr; assay type: organism-based; conditions: in vivo; method in brief: as §2
# HCT-116 [8] = assay: Antitumor activity against human HCT116 cells xenografted in BALB/c mouse assessed as tumor growth inhibition at 45 and 90 mg/kg, ip measured twice per week over 22 days; assay type: functional, organism-based
# HCT-116 [9] = assay: Induction of apoptosis in human HCT116 cells at 5 uM after 48 hrs by annexin V-FITC/propidium iodide staining-based flow cytometric analysis; assay type: functional
# Method in brief: (§4)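 HCT116 cells cultured overnight, then exposed in triplicate for 48 h to 0.1, 1.0 or 5.0 µM, SAHA 5.0 µM or vehicle. Stained with FITC-Annexin V/PI for 15 min at room temperature.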
# Mus musculus [10] = assay: Acute toxicity in ICR mouse assessed as death at 240 to 375 mg/kg, ip measured after 4 hrs; assay type: organism-based; conditions: in vivo; method in brief: as §2
# [11] = Downregulation of Bcl2 expression in human HCT116 cells after 48 hrs by western blot analysis; assay type: functional, cell-based; conditions: HCT-116
# Method in brief: (§5)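 HCT116 cells treated 48 h with or without compound. Western blots probed for Bax, Bcl-2, cleaved caspase-3 and PARP. Band intensities relative to β-actin by densitometry; means ± SD from three separate experiments.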
# HDAC6 (Homo sapiens) = assay: Selectivity index, ratio of IC50 for human recombinant HDAC8 to IC50 for human recombinant HDAC6
# Mus musculus [12] = assay: Acute toxicity in ICR mouse assessed as abnormality in eating at 240 mg/kg, ip measured for 14 days; assay type: organism-based; conditions: in vivo, 336 h; method in brief: as §2
# Mus musculus [13] = assay: Acute toxicity in ICR mouse assessed as abnormality in drinking at 240 mg/kg, ip measured for 14 days; assay type: organism-based; conditions: in vivo, 336 h; method in brief: as §2
# HCT-116 [14] = assay: Induction of apoptosis in human HCT116 cells at 0.1 uM after 48 hrs by annexin V-FITC/propidium iodide staining-based flow cytometric analysis; assay type: functional; method in brief: as §4
# HCT-116 [15] = assay: Induction of PARP cleavage in human HCT116 cells at 1 to 5 uM after 48 hrs by western blot analysis; assay type: functional, cell-based; method in brief: as §5
# HCT-116 [16] = assay: Antiproliferative activity against human HCT116 cells assessed as cell death at 5 uM after 48 hrs by MTT assay; assay type: functional, cell-based; method in brief: as §3
# Mus musculus [17] = assay: Acute toxicity in ICR mouse assessed as death at 240 mg/kg, ip measured after 4 days; assay type: organism-based; conditions: in vivo, 96 h; method in brief: as §2
# Mus musculus [18] = assay: Acute toxicity in ICR mouse assessed as death at 240 to 300 mg/kg, ip measured after 3 days; assay type: organism-based; conditions: in vivo, 72 h; method in brief: as §2
# Mus musculus [19] = assay: Toxicity in BALB/c mouse xenografted with human HCT116 cells assessed as body weight change at 90 mg/kg, ip measured twice per week over 22 days; assay type: organism-based, HCT-116; conditions: in vivo, 528 h
# [20] = Acute toxicity in ICR mouse assessed as survival rate at 240 mg/kg, ip measured on day 14; assay type: organism-based; conditions: in vivo; method in brief: as §2
# HCT-116 [21] = assay: Induction of DNA damage in human HCT116 cells assessed as histone H2AX phosphorylation at S139 after 12 hrs by western blot analysis; assay type: functional, cell-based; method in brief: as §1
# [22] = Acute toxicity in ip dosed ICR mouse measured for 14 days; assay type: organism-based; conditions: in vivo; method in brief: as §2
# HCT-116 [23] = assay: Selectivity index, ratio of GI50 for rat IEC-18 cells to GI50 for human HCT116 cells; assay type: functional; method in brief: as §3
# [24] = Acute toxicity in ICR mouse assessed as survival rate at 585.9 mg/kg, ip measured on day 14; assay type: organism-based; conditions: in vivo; method in brief: as §2
# Histone deacetylase = assay: Inhibition of HDAC in human HeLa cell nuclear extract using Boc-Lys (Ac)-AMC as substrate after 60 mins by fluorometric analysis; assay type: cell-based
# Mus musculus [25] = assay: Acute toxicity in ICR mouse assessed as death at 240 mg/kg, ip measured for 14 days; assay type: organism-based; conditions: in vivo, 336 h; method in brief: as §2
# Mus musculus [26] = assay: Acute toxicity in ICR mouse assessed as abnormal activity at 240 mg/kg, ip measured for 14 days; assay type: organism-based; conditions: in vivo, 336 h; method in brief: as §2
# [27] = molecular target: Histone deacetylase (Homo sapiens) (UniProt Q13547+O15379+Q9UBN7+Q92769+Q9UQL6+Q8WUI4+Q9BY41+Q96DB2+P56524+Q9UKV0+Q969S8); assay: Inhibition of HDAC in human HCT116 cells assessed as increase in acetyl-histone H3 expression after 48 hrs by immunoblotting analysis; assay type: cell-based; conditions: HCT-116
# Method in brief: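 HCT116 cells treated 48 h with compound, SAHA or vehicle. Lysates probed by immunoblot for acetyl-histone H3 and acetyl-α-tubulin, with β-actin as loading control. Relative levels by densitometric scanning; means ± SD of three experiments.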
structure (smiles),measurement,setting,value
COc1ccc(-c2nc(NC(=O)NCCCC(=O)NO)cc3c2[nH]c2ccccc23)cc1,IC50,LoVo,1.63 µM
same,IC50,SW480,1.16 µM
same,Activity,HCT-116 [1],Active
same,survival at 14 day,[2],50%
same,GI50,[3],1.17 µM
same,IC50,[3],0.83 µM
same,IC50,[4],0.94 µM
same,GI50 at 48 h,[5],5.46 µM
same,Ratio IC50,HCT-116 [6],7
same,Activity,Mus musculus [7],Non-toxic
same,TGI,HCT-116 [8],Active
same,Activity,HCT-116 [9],73.9%
same,Activity,Mus musculus [10],Non-toxic
same,Activity,[11],Dose-dependent effect
same,Ratio IC50,HDAC6 (Homo sapiens),5
same,Activity,Mus musculus [12],Non-toxic
same,Activity,Mus musculus [13],Non-toxic
same,Activity,HCT-116 [14],21.6%
same,Activity,HCT-116 [15],Active
same,Activity,HCT-116 [16],Active
same,Activity,Mus musculus [17],Non-toxic
same,Activity,Mus musculus [18],Non-toxic
same,Activity,Mus musculus [19],Non-toxic
same,survival at 14 day,[20],100%
same,Activity,HCT-116 [21],Dose-dependent effect
same,LD50 at 336 h,[22],472 mg/kg
same,RatioGI50,HCT-116 [23],5
same,survival at 14 day,[24],30%
same,IC50,Histone deacetylase,0.27 µM
same,Activity,Mus musculus [25],Non-toxic
same,Activity,Mus musculus [26],Non-toxic
same,inhibition,[27],Dose-dependent effect
